From ChEMBL document CHEMBL3352219, “Triterpenes from Alisma orientalis act as androgen receptor agonists, progesterone receptor antagonists, and glucocorticoid receptor antagonists” (Bioorg Med Chem Lett, 2014)
The source made the active and inactive calls. The calls are words filed in the database; no cut-off is given here.

Experiments:
[1] = target: T1, Androgen receptor (Homo sapiens) (UniProt P10275); assay: Agonist activity at androgen receptor (unknown origin) expressed in human HepG2 cells assessed as relative luciferase activity at 1 uM by MMTV promoter-driven luciferase reporter gene assay relative to untreated vehicle control; assay type: cell-based
T1 sequence (whole entry): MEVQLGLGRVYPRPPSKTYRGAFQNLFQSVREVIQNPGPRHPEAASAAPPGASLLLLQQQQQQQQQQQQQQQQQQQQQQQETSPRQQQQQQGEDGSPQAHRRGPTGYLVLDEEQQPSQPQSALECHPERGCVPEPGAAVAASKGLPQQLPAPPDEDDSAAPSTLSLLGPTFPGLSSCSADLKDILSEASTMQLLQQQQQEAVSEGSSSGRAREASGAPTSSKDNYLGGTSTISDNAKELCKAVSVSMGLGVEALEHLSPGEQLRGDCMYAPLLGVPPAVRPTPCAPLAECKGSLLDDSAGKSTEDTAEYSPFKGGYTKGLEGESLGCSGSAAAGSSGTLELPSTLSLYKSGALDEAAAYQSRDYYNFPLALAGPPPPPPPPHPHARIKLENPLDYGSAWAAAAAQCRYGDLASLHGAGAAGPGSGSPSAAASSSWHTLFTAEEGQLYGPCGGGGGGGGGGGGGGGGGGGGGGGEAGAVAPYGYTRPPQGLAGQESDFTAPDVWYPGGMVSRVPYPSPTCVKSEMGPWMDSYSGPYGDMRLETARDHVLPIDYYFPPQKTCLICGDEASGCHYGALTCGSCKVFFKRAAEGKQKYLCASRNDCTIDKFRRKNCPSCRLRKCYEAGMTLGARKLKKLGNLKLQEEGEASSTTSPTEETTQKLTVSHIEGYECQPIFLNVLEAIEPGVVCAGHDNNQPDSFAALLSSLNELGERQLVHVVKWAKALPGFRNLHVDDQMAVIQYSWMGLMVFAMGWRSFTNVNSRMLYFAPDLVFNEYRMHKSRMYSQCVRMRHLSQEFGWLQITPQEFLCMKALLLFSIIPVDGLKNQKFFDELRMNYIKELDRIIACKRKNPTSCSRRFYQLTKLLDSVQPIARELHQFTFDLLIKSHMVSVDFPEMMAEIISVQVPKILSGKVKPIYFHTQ
Method in brief: (§1)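 HepG2 in phenol red-free DMEM with 10% charcoal-stripped FBS, plated in triplicate at 1 × 10^5 cells/well. After 24 h, transfected with 2 µg wild-type AR expression plasmid (pCMV-AR), 6 µg pMMTV-luc reporter and 1 µg β-galactosidase plasmid. Treated 24 h, then lysed. Luciferase normalized to β-gal and expressed relative to DMSO vehicle (=1).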

[2] = target: T2, Progesterone receptor (Homo sapiens) (UniProt P06401); assay: Antagonist activity at progesterone receptor (unknown origin) expressed in human HepG2 cells assessed as reduction in progesterone-induced response at 1 uM by MMTV promoter-driven luciferase reporter gene assay; assay type: cell-based
T2 sequence (whole entry): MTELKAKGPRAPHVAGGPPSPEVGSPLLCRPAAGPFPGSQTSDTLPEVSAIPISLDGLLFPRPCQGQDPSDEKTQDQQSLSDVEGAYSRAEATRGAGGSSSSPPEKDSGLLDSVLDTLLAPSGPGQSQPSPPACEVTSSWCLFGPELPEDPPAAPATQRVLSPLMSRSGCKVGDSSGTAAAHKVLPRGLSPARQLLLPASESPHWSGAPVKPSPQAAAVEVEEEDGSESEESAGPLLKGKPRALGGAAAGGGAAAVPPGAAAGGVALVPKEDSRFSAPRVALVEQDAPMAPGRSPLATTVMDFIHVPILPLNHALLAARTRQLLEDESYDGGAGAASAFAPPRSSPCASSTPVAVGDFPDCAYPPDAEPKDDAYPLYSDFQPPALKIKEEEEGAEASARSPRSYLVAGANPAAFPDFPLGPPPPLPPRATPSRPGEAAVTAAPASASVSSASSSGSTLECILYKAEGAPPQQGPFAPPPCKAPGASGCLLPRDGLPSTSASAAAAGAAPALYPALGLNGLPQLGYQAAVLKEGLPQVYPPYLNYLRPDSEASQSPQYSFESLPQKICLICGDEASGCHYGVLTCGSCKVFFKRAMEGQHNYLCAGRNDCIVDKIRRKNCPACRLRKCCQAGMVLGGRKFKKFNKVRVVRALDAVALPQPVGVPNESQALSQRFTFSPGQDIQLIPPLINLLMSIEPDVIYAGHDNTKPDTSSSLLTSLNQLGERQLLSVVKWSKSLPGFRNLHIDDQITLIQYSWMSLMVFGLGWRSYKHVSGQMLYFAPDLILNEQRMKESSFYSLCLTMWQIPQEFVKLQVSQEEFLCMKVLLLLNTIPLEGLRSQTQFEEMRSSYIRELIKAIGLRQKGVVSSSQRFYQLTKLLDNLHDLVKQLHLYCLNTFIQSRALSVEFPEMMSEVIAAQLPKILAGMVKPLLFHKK
Method in brief: (§2)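 Triplicate HepG2 wells in phenol red-free, charcoal-stripped serum medium. Cotransfected with 2 µg pCMV-PR, 6 µg pMMTV-luc and 1 µg β-gal plasmid. Compound added with 10 nM progesterone for 24 h. Lysate luminescence normalized to β-galactosidase and expressed relative to progesterone alone (=1).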

[3] = target: T3, Glucocorticoid receptor (Homo sapiens) (UniProt P04150); assay: Agonist activity at glucocorticoid receptor (unknown origin) expressed in human HepG2 cells assessed as relative luciferase activity at 20 uM by GRE promoter-driven luciferase reporter gene assay relative to dexamethasone
T3 sequence (whole entry): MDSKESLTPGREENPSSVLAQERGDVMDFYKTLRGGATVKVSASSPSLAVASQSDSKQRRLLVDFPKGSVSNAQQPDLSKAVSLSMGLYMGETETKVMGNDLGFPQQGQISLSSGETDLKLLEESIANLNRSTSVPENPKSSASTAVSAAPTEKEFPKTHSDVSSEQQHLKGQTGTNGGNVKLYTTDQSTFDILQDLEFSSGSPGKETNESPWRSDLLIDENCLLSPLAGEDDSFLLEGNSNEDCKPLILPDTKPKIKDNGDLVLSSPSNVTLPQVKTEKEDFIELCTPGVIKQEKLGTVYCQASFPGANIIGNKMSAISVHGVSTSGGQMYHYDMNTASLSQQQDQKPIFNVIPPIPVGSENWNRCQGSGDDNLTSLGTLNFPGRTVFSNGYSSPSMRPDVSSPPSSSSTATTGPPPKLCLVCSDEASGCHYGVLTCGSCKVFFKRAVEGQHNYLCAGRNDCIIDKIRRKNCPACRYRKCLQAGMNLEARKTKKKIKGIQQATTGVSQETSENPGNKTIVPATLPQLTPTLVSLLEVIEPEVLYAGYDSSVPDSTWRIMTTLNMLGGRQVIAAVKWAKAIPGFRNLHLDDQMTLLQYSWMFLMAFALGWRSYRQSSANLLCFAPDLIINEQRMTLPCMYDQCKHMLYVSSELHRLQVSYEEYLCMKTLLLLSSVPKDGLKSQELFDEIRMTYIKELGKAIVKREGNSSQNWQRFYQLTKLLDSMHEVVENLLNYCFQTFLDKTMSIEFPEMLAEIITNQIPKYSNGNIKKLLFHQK

[4] = target: T3, Glucocorticoid receptor (Homo sapiens); assay: Antagonist activity at glucocorticoid receptor (unknown origin) expressed in human HepG2 cells assessed as reduction in dexamethasone-induced response at 10 uM by MMTV promoter-driven luciferase reporter gene assay; assay type: cell-based; details: in the assay text read “GRE promoter-driven” for “MMTV promoter-driven”
Method in brief: (§3)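 HepG2 in phenol red-free DMEM with charcoal-stripped FBS, triplicate wells. Transfected with 2 µg pCMV-GR, 6 µg pGRE-luc reporter and 1 µg β-gal control. Compound co-treated with 5 nM dexamethasone for 24 h. Luciferase/β-galactosidase ratio expressed relative to dexamethasone alone (=1).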

[5] = target: T1, Androgen receptor (Homo sapiens); assay: Agonist activity at androgen receptor (unknown origin) expressed in human HepG2 cells assessed as relative luciferase activity at 100 nM by MMTV promoter-driven luciferase reporter gene assay relative to untreated vehicle control; assay type: cell-based; method in brief: as §1
[6] = target: T2, Progesterone receptor (Homo sapiens); assay: Antagonist activity at progesterone receptor (unknown origin) expressed in human HepG2 cells assessed as reduction in progesterone-induced response at 100 nM by MMTV promoter-driven luciferase reporter gene assay; assay type: cell-based; method in brief: as §2
[7] = target: T2, Progesterone receptor (Homo sapiens); assay: Agonist activity at progesterone receptor (unknown origin) expressed in human HepG2 cells assessed as relative luciferase activity at 20 uM by MMTV promoter-driven luciferase reporter gene assay relative to progesterone; assay type: cell-based
HepG2 = assay: Cytotoxicity against human HepG2 cells; assay type: cell-based
[8] = target: T3, Glucocorticoid receptor (Homo sapiens); assay: Antagonist activity at glucocorticoid receptor (unknown origin) expressed in human HepG2 cells assessed as reduction in dexamethasone-induced response at 100 nM by MMTV promoter-driven luciferase reporter gene assay; assay type: cell-based; details: in the assay text read “GRE promoter-driven” for “MMTV promoter-driven”; method in brief: as §3
[9] = target: T2, Progesterone receptor (Homo sapiens); assay: Antagonist activity at progesterone receptor (unknown origin) expressed in human HepG2 cells assessed as reduction in progesterone-induced response at 10 uM by MMTV promoter-driven luciferase reporter gene assay; assay type: cell-based; method in brief: as §2
[10] = target: T3, Glucocorticoid receptor (Homo sapiens); assay: Antagonist activity at glucocorticoid receptor (unknown origin) expressed in human HepG2 cells assessed as reduction in dexamethasone-induced response at 1 uM by MMTV promoter-driven luciferase reporter gene assay; assay type: cell-based; details: in the assay text read “GRE promoter-driven” for “MMTV promoter-driven”; method in brief: as §3

For `CC(=O)O[C@@H](C[C@@H](C)C1=C2[C@H](O)[C@H](O)[C@H]3[C@@]4(C)CCC(=O)C(C)(C)[C@@H]4CC[C@]3(C)[C@@]2(C)CC1=O)[C@H]1OC1(C)C`, the Activity [1] was “inactive”, the Activity (% of progesterone control) [2] was 71% and the Activity [3] was “inactive”. The Activity (% of dexamethasone control) [4] was 30%, the Activity [5] was “inactive” and the inhibition [6] was “inactive”. For the same compound, the Activity [7] was “inactive”, the Activity (HepG2) was “Non-toxic” and the inhibition [8] was “inactive”. It also gave an Activity (% of progesterone control) [9] of 64% and an Activity (% of dexamethasone control) [10] of 56%.
In the case of `C[C@H](C[C@H](O)[C@H]1OC1(C)C)C1=C2C[C@H](O)[C@H]3[C@@]4(C)CCC(=O)C(C)(C)[C@@H]4CC[C@]3(C)[C@@]2(C)CC1` [ALISOL B], the Activity (HepG2) is reported as “Toxic”.
In the case of `CC(=O)O[C@@H](C[C@@H](C)C1=C2C[C@H](O)[C@H]3[C@@]4(C)CCC(=O)C(C)(C)[C@@H]4CC[C@]3(C)[C@@]2(C)CC1)[C@@H](O)C(C)(C)O`, the Activity [1] is reported as “inactive”, the Activity (% of progesterone control) [2] is reported as 82% and the Activity [3] is reported as “inactive”. The Activity (% of dexamethasone control) [4] was 39%, the Activity [5] was “inactive” and the inhibition [6] was “Active”. For the same compound, the Activity [7] was “inactive”, the Activity (HepG2) was “Non-toxic” and the inhibition [8] was “Active”. The Activity (% of progesterone control) [9] was 66% and the Activity (% of dexamethasone control) [10] was 56%.
